CaV13 FRET inh: Primary screen for inhibitors of IQ motif and Ca2+-dependent inactivation inhibitor domain binding in CACNA1D, Förster resonance energy transfer in living cells, …; HEK cells, CFP/YFP FRET ICDI-IQ, plate reader, 10 min; percent FRET-ratio fall versus neutral wells; inhibition, % at 12.3 µM; actives 0.098% (n = 340,000);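 active means mean replicate inhibition of at least 30% and at least 1% of replicates passing that level; inconclusive means only one of the two criteria is met; inactive means neither criterion is met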;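 further: 0% = median of the neutral control wells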
SR-BI uptake up: activators of SR-BI mediated HDL lipid uptake; activation, % at 12.5 µM; CHO ldlA[mSR-BI] cells, DiI-HDL uptake fluorescence, 3 h; 100 = double the neutral-control signal; actives 0.096% (n = 320,000);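 active means mean replicate activation of at least 60% and every replicate at or above 60%; inconclusive means mean or all-replicate condition met, but not both; inactive means mean below 60% and not all replicates reaching 60%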;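 further: 0% = median plate neutral-control signal and 100% = twice that signal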
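Assay system: LDL receptor-deficient CHO ldlA cells overexpressing murine SR-BI / Medium: BSA-supplemented, HEPES-buffered Ham's F12, pH 7.4 / Probe or stimulus: DiI-labelled HDL at 10 µg/mL final / Timing: compound with DiI-HDL co-incubation, 3 h at 37 °C / Technique: bottom-read cell fluorescence after medium removal, ex 550/em 595 nm / Measure: HDL uptake via cellular fluorescence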
FN deposit inh: fibronectin deposition inhibition. inhibition, % at 12.6 µM. actives 0.086% (n = 350,000). AID 743247. AH1F fibroblasts, Alexa488-fibronectin deposition fluorescence, overnight;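 active means mean inhibition across replicates of 30% or more, regardless of how many single replicates reach that level; inconclusive means mean under 30% yet at least half of replicates reach 30%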;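 further: positive control wells lacked labelled fibronectin entirely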
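material = AH1F fibroblast monolayer depositing Alexa488-labelled fibronectin into matrix | amount = 10000 AH1F cells/well | buffer or medium = DMEM plus 2% serum, read in PBS | incubation = 1 h cell adhesion before compound, then overnight fibronectin incubation | detection = fluorescence at 485 nm excitation, 525 nm emission | evaluation = percent inhibition as loss of matrix-bound fibronectin fluorescence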
Efflux pump inh: antifungal efflux pump inhibition, Nile Red retention; S. cerevisiae Candida pump triplex; inhibition, % at 10 µM; actives 0.44% (n = 330,000); AID 485275;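 active means plate passing quality check with inhibition over a set limit, or well fluorescence over plate mean plus 4 SD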;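 further: Nile Red retained in pooled yeast measured as flow cytometry median fluorescence; 0% = buffer negative control and 100% = Enniatin B positive control; higher means more Nile Red kept so more efflux inhibition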
SR-BI HDL uptake: mouse SR-BI HDL lipid transfer inhibition; Q61009; ldlA[mSR-BI] CHO cells, DiI-HDL uptake fluorescence, 3 h; actives 0.96% (n = 320,000); inhibition, % at 12.5 µM; AID 488896;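 active means mean replicate inhibition of at least 70% and a set share of replicates each scoring 70 or more; inconclusive means meets just one of the two criteria; inactive means fails both criteria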;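 further: 0% = median of neutral control wells and 100% = median of positive control wells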
Target sequence (Q61009 whole entry, looked up): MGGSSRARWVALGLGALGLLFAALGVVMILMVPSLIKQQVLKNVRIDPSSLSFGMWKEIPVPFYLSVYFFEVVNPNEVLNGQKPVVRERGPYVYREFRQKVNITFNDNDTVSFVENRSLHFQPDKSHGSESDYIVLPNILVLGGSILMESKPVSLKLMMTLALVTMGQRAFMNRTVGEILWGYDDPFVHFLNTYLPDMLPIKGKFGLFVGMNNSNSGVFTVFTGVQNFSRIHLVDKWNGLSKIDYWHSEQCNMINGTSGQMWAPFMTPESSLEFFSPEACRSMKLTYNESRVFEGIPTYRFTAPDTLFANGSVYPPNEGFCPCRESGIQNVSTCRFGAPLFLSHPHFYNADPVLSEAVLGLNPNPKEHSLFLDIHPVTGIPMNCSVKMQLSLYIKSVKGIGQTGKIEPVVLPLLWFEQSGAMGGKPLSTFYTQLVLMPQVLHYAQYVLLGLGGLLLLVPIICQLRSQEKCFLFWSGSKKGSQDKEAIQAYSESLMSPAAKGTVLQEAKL
Active calls of the source: *; ? = inconclusive; nt = no result given. Sampled rows, rich in hits. Any-hit rate of the full collection: about 1.2%.

SMILES	CaV13 FRET inh	SR-BI uptake up	FN deposit inh	Efflux pump inh	SR-BI HDL uptake
O=C(Nc1ccc2c(c1)[C@H]1C[C@H](CC(=O)N3CCOCC3)O[C@H](CO)[C@H]1O2)c1cccnc1	nt	nt	-3	nt	nt
O=C(C[C@@H]1CC[C@H]2[C@@H](COC[C@H](O)CN2C(=O)Cc2ccccc2)O1)NC1CCCC1	nt	nt	2	nt	nt
O=C(N/N=C/c1ccc[nH]1)c1cc(-c2ccc(Cl)cc2)nc2ccccc12	-5	-93	0	0	93*
Cc1ccc(/C(N)=N/OC(=O)Oc2ccccc2)cc1	-3	9	14	0	-9
O=C(N/N=C/c1c(-c2ccccc2)[nH]c2ccccc12)c1cccnc1	-4	-75	8	0	75*
O=S(=O)(NCC(c1ccc2c(c1)OCO2)N1CCOCC1)c1ccccc1 (configuration not stated)	-6	347*	nt	0	-347
CC(C)n1ncc2c(C(=O)N3CCN(c4ccccc4)CC3)cc(-c3ccccc3)nc21	-17	1	-11	1	-1
CCOc1ccc(C(=O)Nc2cccc(-c3ccc(N4CCOCC4)nn3)c2)cc1OCC	-5	-90	1	0	90*
COCCCN(C(=O)c1ccc2ccccc2n1)c1c(N)n(Cc2ccccc2)c(=O)[nH]c1=O	-3	11	37*	0	-11
COc1ccc(C)cc1N(CC(=O)Nc1cccc(N(C)S(C)(=O)=O)c1)S(C)(=O)=O	-10	3	32*	0	-3
CCCN1CCN(C(=O)c2ccc(CS(=O)c3ccc(Br)cc3)o2)CC1 (configuration not stated)	35*	nt	0	nt	nt
C[C@H]1CC=CC[C@H](c2cccc(Cl)c2)NC(=O)[C@H](C)N(C)C(=O)c2ccccc2O1 (mixture of isomers)	nt	nt	5	nt	nt
COCC(=O)N(C)C[C@H]1Oc2ncc(-c3ccccc3F)cc2C(=O)N([C@@H](C)CO)C[C@@H]1C	nt	nt	-10	nt	nt
CC1=Nc2ccccc2/C1=C\c1nc(-c2ccccc2)oc1O	-11	nt	nt	0	19
CC(=O)Oc1cc2c(cc1Cl)C(c1cccs1)CC1(CC(C)(C)NC(=S)N1)O2 (configuration not stated)	-5	-75	4	0	75*
COc1cc(OC)cc(-c2cc3cc(F)ccc3cn2)c1	-6	-74	-7	0	74*
C[C@H](O)C#Cc1ccc2c(c1)O[C@@H](CN(C)CC1CCOCC1)[C@H](C)CN([C@H](C)CO)S2(=O)=O	nt	nt	2	nt	nt
COc1cc(/C=N/Nc2ccccc2[N+](=O)[O-])cc(OC)c1O	-20	-79	5	0	79*
Cc1cc(=O)oc2cc(OCC(=O)N3CCN(C(=O)C4COc5ccccc5O4)CC3)ccc12 (configuration not stated)	-6	-88	-8	1	88*
O=C(O)CCC1(CCC(=O)O)CCCC(CCC(=O)O)(CCC(=O)O)C1=O	-5	61*	7	nt	-61
CC(C)CC#Cc1ccc2c(c1)O[C@H](CN(C)C(=O)Cc1cccnc1)[C@@H](C)CN([C@H](C)CO)S2(=O)=O	nt	nt	-8	nt	nt
CCN(CC)CC(C)(C)C(=O)/C=C/c1ccc(/C=C/C(=O)C(C)(C)CN(CC)CC)cc1	-7	4	46*	nt	-4
O=[N+]([O-])c1ccc(N/N=C/c2sc(N3CCOCC3)nc2-c2ccccc2)c(S(=O)(=O)Nc2ccc(Cl)cc2)c1	-105	-118	-4	nt	118*
N#Cc1c(C(F)(F)F)cc(-c2ccccc2)nc1SCC(=O)Nc1sc2c(c1C#N)CCC2	nt	-106	nt	0	106*
CCOc1ccc(/C=N/NC(=S)NC2CC3CC2C2C=CCC32)cc1 (configuration not stated)	-5	4	-2	0	-4
SMILES	CaV13 FRET inh	SR-BI uptake up	FN deposit inh	Efflux pump inh	SR-BI HDL uptake
COc1cc(C(=O)OCC(C)=O)cc(NC(=O)c2ccco2)c1OC	179*	-27	-10	0	27
O=C(C[C@@H]1C=C[C@@H](NC(=O)Cc2cccnc2)[C@H](CO)O1)Nc1ccc(-c2ccccc2)cc1	nt	nt	16	nt	nt
CO[C@H]1CN(C)C(=O)c2cc(NC(C)=O)ccc2OC[C@@H](C)N(C(=O)c2cnccn2)C[C@H]1C	nt	nt	1	nt	nt
COc1ccc(NC(=O)c2cc3c(s2)CCC3)cc1S(=O)(=O)N1CCOCC1	-4	-70	3	0	70*
CCN(c1ccccc1)S(=O)(=O)c1ccc(NC(=O)c2nc(S(C)(=O)=O)ncc2Cl)cc1	nt	-10	nt	0	10
COc1ccc(C(=O)NNC(=S)NC(=O)c2cccc([N+](=O)[O-])c2)cc1	2	-1	-8	0	1
C=CCn1c(=O)c2ccccc2n2c(SCC(=O)Nc3sc(C(=O)N(CC)CC)c(C)c3C(=O)OCC)nnc12	-5	-5	-10	0	5
C[C@@H]1CN([C@H](C)CO)C(=O)c2c(c3ccccc3n2C)-c2ccccc2CO[C@@H]1CN(C)Cc1ccccc1	nt	nt	-11	nt	nt
COc1cc2sc3cc(NCc4ccc(C)o4)ccc3c(=O)c2cc1OC	-6	-80	-14	0	80*
CC(=O)N1C[C@@H]2C(c3ccccc3)[C@@H](C1)N2CC(F)(F)F (some centres not stated)	nt	nt	-7	nt	nt
O=C(CSC1=NNC(c2ccccn2)S1)Nc1cccc(Cl)c1 (configuration not stated)	3	-78	7	0	78*
CNC[C@H]1Oc2ccc(N(C)C)cc2CC(=O)N(C)C[C@@H]1C	nt	nt	5	nt	nt
Cc1ccc(-c2cc(C(=O)Nc3cc(C)on3)c3ccccc3n2)cc1	-3	-74	2	0	74*
O=C(Nc1ccc2c(c1)COC2=O)c1ccc(Cl)c(Cl)c1	nt	-72	nt	-1	72*
COc1ccc(C(=O)Nc2ccc(NC(=O)c3cccc(F)c3)cn2)cc1	-5	-76	-4	0	76*
CCn1c2ccccc2c2cc([N+](=O)[O-])ccc21	-5	-32	7	0	32
COc1ccc(C(C(=O)NC(C)(C)C)N(CCc2ccccc2)C(=O)CCC(=O)Nc2cc(C)on2)cc1 (configuration not stated)	-3	nt	-3	0	nt
CNC[C@@H]1Oc2ccc(NC(=O)CCN3CCOCC3)cc2C(=O)N([C@H](C)CO)C[C@H]1C	nt	nt	-7	nt	nt
